Test results published in ChEMBL document CHEMBL1140160, “Evidence for the mechanism of action of the antifungal phytolaccoside B isolated from Phytolacca tetramera Hauman” (J Nat Prod, 2008).
Converted amounts (≈) assume the structure as drawn. The source made the active and inactive calls. The rule behind the calls is not given here.

Tests used:
Saccharomyces cerevisiae [1] = assay: Effect on (1->3)-beta-D-glucan synthase-mediated [14C]-Glucose incorporation in Saccharomyces cerevisiae assessed as residual activity after 30 mins
In short: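 Membrane fraction (18000g pellet) from early-log S. cerevisiae MATa trp1 ura3 leu2 his3 pep4::HIS3 nuc1::LEU2 broken with glass beads; 15 µg protein in 40 µL; compound 20 µg/assay added in MeOH; [14C]-glucose incorporation into insoluble glucan; 30 min at 30 °C, stopped with 10% TCA; duplicates; papulacandin B as standard.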

Aspergillus niger = assay: Antifungal activity against Aspergillus niger ATCC 9029 after 48 hrs by spectrophotometry; format: functional; details: ATCC 9029, 48 h
Candida albicans = assay: Antifungal activity against Candida albicans ATCC 10231 after 48 hrs by spectrophotometry; format: functional; details: ATCC 10231, 48 h; for MIC: read-out: MIC100
Saccharomyces cerevisiae [2] = assay: Antifungal activity against Saccharomyces cerevisiae ATCC 9763 after 48 hrs by sorbitol protection assay by spectrophotometry; format: functional; details: ATCC 9763, 48 h; for MIC: read-out: MIC100
In short: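 S. cerevisiae ATCC 9763 by the standard broth microdilution procedure, run on duplicate plates of 2-fold dilutions, one plate with 0.8 M sorbitol added to every well as osmotic support; MICs read at 2 and 7 days.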

Cryptococcus neoformans = assay: Antifungal activity against Cryptococcus neoformans ATCC 32264 after 48 hrs by spectrophotometry; format: functional; details: ATCC 32264, 48 h; for MIC: read-out: MIC100
Aspergillus fumigatus = assay: Antifungal activity against Aspergillus fumigatus ATCC 26934 after 48 hrs by spectrophotometry; format: functional; details: ATCC 26934, 48 h, read-out: MIC100
Aspergillus flavus = assay: Antifungal activity against Aspergillus flavus ATCC 9170 after 48 hrs by spectrophotometry; format: functional; details: ATCC 9170, 48 h, read-out: MIC100
[3] = Hemolytic effect in erythrocytes upto 120 mins by spectrophotometry; format: ADME, cell-based; details: erythrocyte, 2 h
In short: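 Heparinized human red blood cells washed three times in isotonic PBS pH 7.0, made into a 4% suspension in sterile 5% glucose. Compound from DMSO stock diluted in 5% glucose to final 188 to 9 µM; incubated at 37 °C. Released haemoglobin read at 540 nm. LC100 is the lowest concentration giving complete lysis (clearing). DMSO alone served as the vehicle control.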

Neurospora crassa [4] = assay: Antifungal activity against Neurospora crassa ATCC 9279 after 48 hrs by spectrophotometry; format: functional; details: ATCC 9279, 48 h, read-out: MIC100
[5] = molecular target: T1, Chitin synthase 1 (Saccharomyces cerevisiae S288c) (UniProt P08004); assay: Effect on chitin synthase 1-mediated incorporation of [14C]N-acetylglucosamine in Saccharomyces cerevisiae assessed as residual activity after 90 mins
T1 sequence (whole entry): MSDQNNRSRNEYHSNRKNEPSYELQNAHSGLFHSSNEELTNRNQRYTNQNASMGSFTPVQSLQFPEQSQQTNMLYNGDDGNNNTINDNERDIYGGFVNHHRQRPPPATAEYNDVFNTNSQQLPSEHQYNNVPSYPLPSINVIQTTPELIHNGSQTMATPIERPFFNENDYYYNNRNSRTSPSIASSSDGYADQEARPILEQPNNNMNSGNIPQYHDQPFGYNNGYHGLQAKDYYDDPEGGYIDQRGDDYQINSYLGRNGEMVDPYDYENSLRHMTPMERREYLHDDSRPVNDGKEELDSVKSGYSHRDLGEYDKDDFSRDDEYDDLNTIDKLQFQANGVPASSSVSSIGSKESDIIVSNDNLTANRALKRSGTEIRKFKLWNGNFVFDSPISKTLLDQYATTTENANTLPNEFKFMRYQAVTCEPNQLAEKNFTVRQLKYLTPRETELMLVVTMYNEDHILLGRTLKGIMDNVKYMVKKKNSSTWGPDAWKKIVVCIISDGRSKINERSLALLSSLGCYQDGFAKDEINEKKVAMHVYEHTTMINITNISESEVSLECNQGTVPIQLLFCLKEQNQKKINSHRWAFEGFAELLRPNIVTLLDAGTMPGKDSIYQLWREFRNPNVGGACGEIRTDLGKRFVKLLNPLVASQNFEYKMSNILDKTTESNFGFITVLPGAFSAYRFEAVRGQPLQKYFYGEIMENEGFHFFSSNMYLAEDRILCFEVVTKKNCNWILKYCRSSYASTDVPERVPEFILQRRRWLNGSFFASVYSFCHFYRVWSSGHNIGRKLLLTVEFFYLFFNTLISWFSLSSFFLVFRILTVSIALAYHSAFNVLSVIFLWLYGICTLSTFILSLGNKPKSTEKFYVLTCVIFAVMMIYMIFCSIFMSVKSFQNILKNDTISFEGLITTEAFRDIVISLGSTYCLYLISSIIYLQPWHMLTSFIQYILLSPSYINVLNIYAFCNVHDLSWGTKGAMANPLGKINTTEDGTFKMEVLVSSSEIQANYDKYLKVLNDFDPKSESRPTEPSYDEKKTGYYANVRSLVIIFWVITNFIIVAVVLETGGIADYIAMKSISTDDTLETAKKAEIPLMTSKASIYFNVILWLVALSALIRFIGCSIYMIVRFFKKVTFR

[6] = molecular target: T1, Chitin synthase 1 (Saccharomyces cerevisiae S288c); assay: Effect on chitin synthase 1-mediated incorporation of [14C]N-Acetylglucosamine in Saccharomyces cerevisiae assessed as residual activity after 90 mins in presence of trypsin
In short: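 Same S. cerevisiae membrane fraction, 30 µg protein in 50 µL; compound 20 µg/assay in MeOH; zymogen activated by trypsin (2 µL of 0.25 µg/µL, 15 min, 30 °C) then stopped with trypsin inhibitor; [14C]-N-acetylglucosamine incorporation into chitin over 90 min at 30 °C, stopped with 10% TCA; duplicates; nikkomycin Z as reference.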

Neurospora crassa [7] = assay: Antifungal activity against Neurospora crassa assessed as increase in thickness of hyphae relative to control at 37 uM; format: functional, organism-based
In short: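 N. crassa ATCC 9279, 1 × 10^5 spores/mL, grown 24 h at 28 °C with shaking (145 rpm) in YEPD with or without 37 µM. Mycelium fixed in 4% glutaraldehyde in 0.1 M cacodylate, OsO4 and KMnO4 treated, acetone-dehydrated, Spurr-embedded; ultrathin sections stained with uranyl acetate and Reynolds solution; wall thickness measured by transmission electron microscopy.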

Saccharomyces cerevisiae [8] = assay: Antifungal activity against Saccharomyces cerevisiae assessed as increase in cellular leakage at 74 uM relative to sodium dodecyl sulphate at 6-48 hrs using spectrophotometry; format: functional
In short: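 S. cerevisiae ATCC 9763 grown with shaking at 30 °C to early stationary phase, washed twice, diluted to (3-5) × 10^7 cells/mL in cold MOPS buffer pH 6.0; compound at final 74 µM; 2% SDS set as 100% leakage; incubated at 30 °C and sampled at 6, 12, 24 and 48 h; supernatant absorbance at 260 nm; means of at least two independent assays; Student's test.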

Saccharomyces cerevisiae [9] = assay: Antifungal activity against Saccharomyces cerevisiae assessed as binding to membrane ergosterol in presence of exogenous ergosterol; format: functional, organism-based
[10] = molecular target: T1, Chitin synthase 1 (Saccharomyces cerevisiae S288c); assay: Enhancement of chitin synthase 1 activity in Saccharomyces cerevisiae assessed as increase in amount of cell wall chitin at 37 uM by calcofluor staining
In short: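 Exponentially growing S. cerevisiae ATCC 9763 in YEPD, untreated or exposed to 37 µM, washed and stained with Calcofluor white (20 µM final, 5 min, rt); fluorescence around mother and daughter cell surfaces examined by UV fluorescence microscopy, 400×, same exposure times.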

[11] = molecular target: T1, Chitin synthase 1 (Saccharomyces cerevisiae S288c); assay: Enhancement of chitin synthase 1 activity in Saccharomyces cerevisiae assessed as increase in amount of cell wall chitin at 100 mg by Reissig method
In short: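 Untreated and 37 µM-treated S. cerevisiae cells (100 mg each) extracted with 6% KOH for 90 min, digested with chitinase and glusulase; N-acetylglucosamine measured by the Reissig reaction (potassium tetraborate, boiling 3 min, DMAB 20 min at 36-38 °C), absorbance at 585 nm; NAG as standard.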

[12] = molecular target: Chitin synthase 1 (Neurospora crassa OR74A) (UniProt P29070); assay: Enhancement of chitin synthase 1 activity in Neurospora crassa assessed as increase in amount of cell wall chitin at 37 uM by calcofluor staining
Sequence of Chitin synthase 1 (Neurospora crassa OR74A) (P29070 whole entry): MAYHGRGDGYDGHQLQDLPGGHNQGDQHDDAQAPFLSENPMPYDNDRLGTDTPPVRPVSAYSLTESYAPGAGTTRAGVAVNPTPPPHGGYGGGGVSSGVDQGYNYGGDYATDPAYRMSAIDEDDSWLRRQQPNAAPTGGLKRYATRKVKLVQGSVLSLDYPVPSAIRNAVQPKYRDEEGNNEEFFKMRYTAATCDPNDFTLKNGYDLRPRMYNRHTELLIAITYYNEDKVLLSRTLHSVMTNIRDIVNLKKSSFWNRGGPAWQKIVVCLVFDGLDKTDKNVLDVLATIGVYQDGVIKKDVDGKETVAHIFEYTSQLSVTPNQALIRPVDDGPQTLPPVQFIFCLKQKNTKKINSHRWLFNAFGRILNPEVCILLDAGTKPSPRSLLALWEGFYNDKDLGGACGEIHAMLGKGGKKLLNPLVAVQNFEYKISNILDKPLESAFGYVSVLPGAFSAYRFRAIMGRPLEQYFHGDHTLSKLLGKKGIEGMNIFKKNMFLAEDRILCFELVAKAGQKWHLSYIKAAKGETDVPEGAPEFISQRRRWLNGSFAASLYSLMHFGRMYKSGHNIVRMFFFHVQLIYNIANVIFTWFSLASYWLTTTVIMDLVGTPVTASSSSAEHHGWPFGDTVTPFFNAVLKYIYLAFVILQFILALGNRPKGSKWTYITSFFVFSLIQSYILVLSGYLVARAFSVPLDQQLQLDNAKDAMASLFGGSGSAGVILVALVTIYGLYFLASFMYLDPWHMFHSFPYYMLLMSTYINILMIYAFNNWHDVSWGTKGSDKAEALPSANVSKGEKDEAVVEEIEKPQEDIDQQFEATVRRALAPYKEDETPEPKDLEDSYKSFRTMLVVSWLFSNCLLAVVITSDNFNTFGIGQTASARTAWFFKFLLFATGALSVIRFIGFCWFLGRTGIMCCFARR
In short: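 Exponentially growing N. crassa ATCC 9279 hyphae in YEPD liquid medium, untreated or exposed to 37 µM, washed and stained with Calcofluor white (20 µM final, 5 min, rt), washed; chitin visualised as bluish fluorescence under UV by fluorescence microscopy, 400×, same exposure times.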

[13] = molecular target: Chitin synthase 1 (Neurospora crassa OR74A) (UniProt P29070); assay: Enhancement of chitin synthase 1 activity in Neurospora crassa assessed as increase in cell wall thickness at 37 uM by transmission electron microscopy

With CCC(O)/C=C/C=C/C=C/C(=O)OC[C@H]1O[C@@H](O[C@H]2[C@H](OC(=O)/C=C/C=C/CC(O)/C(C)=C/C=C/CCC(C)CC)[C@@H](O)[C@@]3(OCc4cc(O)cc(O)c43)O[C@@H]2CO)[C@H](O)[C@@H](O)[C@H]1O (stereo partly drawn) the Activity (Saccharomyces cerevisiae [1]) was 5%.

C[C@@H]1[C@H](O)[C@@H](C)/C=C/C=C/C=C/C=C/C=C/C=C/C=C/[C@H](O[C@@H]2O[C@H](C)[C@@H](O)[C@H](N)[C@@H]2O)C[C@@H]2O[C@](O)(C[C@@H](O)C[C@@H](O)[C@H](O)CC[C@@H](O)C[C@@H](O)CC(=O)O[C@H]1C)C[C@H](O)[C@H]2C(=O)O [AMPHOTERICIN B] gave an MIC (Aspergillus niger; read-out: MIC100) of 0.5 µM (≈ 0.462 µg/mL), an MIC (Candida albicans) of 0.84 µM (≈ 0.776 µg/mL) and an MIC (Saccharomyces cerevisiae [2]) of 1.62 µM (≈ 1.5 µg/mL). The MIC (Cryptococcus neoformans) was 0.27 µM (≈ 0.25 µg/mL), the MIC (Aspergillus fumigatus) was 0.5 µM (≈ 0.462 µg/mL) and the MIC (Aspergillus flavus) was 0.5 µM (≈ 0.462 µg/mL). It also gave an LC100 [3] of 13.5 µM and an MIC (Neurospora crassa [4]) of 1 µM (≈ 0.924 µg/mL).

Work on CC(=O)N1CCN(c2ccc(OCC3COC(Cn4ccnc4)(c4ccc(Cl)cc4Cl)O3)cc2)CC1 (stereo not drawn) [KETOCONAZOLE] yielded an MIC (Aspergillus niger; read-out: MIC100) of 0.25 µM (≈ 0.133 µg/mL), an MIC (Candida albicans) of 1 µM (≈ 0.531 µg/mL) and an MIC (Saccharomyces cerevisiae [2]) of 1 µM (≈ 0.531 µg/mL). It also gave an MIC (Cryptococcus neoformans) of 0.5 µM (≈ 0.266 µg/mL), an MIC (Aspergillus fumigatus) of 0.13 µM (≈ 0.0691 µg/mL) and an MIC (Aspergillus flavus) of 0.5 µM (≈ 0.266 µg/mL). For the same compound, the MIC (Neurospora crassa [4]) was 2 µM (≈ 1.06 µg/mL).

Compound COC(=O)[C@@]1(C)CC[C@]2(C(=O)O)CC[C@]3(C)C(=CC[C@@H]4[C@@]5(C)C[C@H](O)[C@H](O[C@@H]6OC[C@@H](O)[C@H](O)[C@H]6O)[C@@](C)(CO)[C@@H]5CC[C@]43C)[C@@H]2C1 [PHYTOLACCOSIDE B] has an MIC (Aspergillus niger; read-out: MIC) of 188 µM (≈ 125 µg/mL), an MFC (Candida albicans) of 150 µM (≈ 99.7 µg/mL) and an MIC50 (Candida albicans) of 74 µM (≈ 49.2 µg/mL). For the same compound, the MIC80 (Candida albicans) was 74 µM (≈ 49.2 µg/mL), the MIC (Candida albicans) was 74 µM (≈ 49.2 µg/mL) and the MFC (Saccharomyces cerevisiae [2]) was 150 µM (≈ 99.7 µg/mL). The MIC50 (Saccharomyces cerevisiae [2]) was 18 µM (≈ 12 µg/mL), the MIC80 (Saccharomyces cerevisiae [2]) was 37 µM (≈ 24.6 µg/mL) and the MIC (Saccharomyces cerevisiae [2]) was 74 µM (≈ 49.2 µg/mL). The MFC (Cryptococcus neoformans) was 112 µM (≈ 74.5 µg/mL), the MIC50 (Cryptococcus neoformans) was 9 µM (≈ 5.98 µg/mL) and the MIC80 (Cryptococcus neoformans) was 74 µM (≈ 49.2 µg/mL). For the same compound, the MIC (Cryptococcus neoformans) was 112 µM (≈ 74.5 µg/mL), the MIC (Aspergillus fumigatus) was 188 µM (≈ 125 µg/mL) and the MIC (Aspergillus flavus) was 74 µM (≈ 49.2 µg/mL). For the same compound, the Activity (Saccharomyces cerevisiae [1]) was 93.4%, the Activity [5] was 190% and the Activity [6] was 166%. The LC100 [3] was > 188 µM, the Activity (Neurospora crassa [7]) was “Active” and the Activity (Saccharomyces cerevisiae [8]) was 17%. For the same compound, the MIC (Neurospora crassa [4]) was 74 µM (≈ 49.2 µg/mL), the Activity (Saccharomyces cerevisiae [9]) was “inactive” and the Activity [10] was “Active”. For the same compound, the Activity [11] was 23%, the Activity [12] was “Active” and the Activity [13] was 400 nm.
